We go through 2 compounds from publication PMC5956897 (Journal of inorganic biochemistry, 2018).

For data set [1], the system named is MDA-MB-231 cells. As to the kind of experiment: Intracellular ROS detection with DCFH2-DA by flow cytometry. It is filed as cell-based. Summed up:
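Cells were seeded at 2.0 × 10⁵ per well and incubated overnight. They were treated for 2 h with test compound (50 μM) in phenol-red-free EMEM with 0.1% DMSO; the H₂O₂ control in PBS ran for 10 min. After PBS washes, cells took up DCFH₂-DA (30 μM) in warm PBS. They were detached with trypsin/EDTA, held on ice, and read by flow cytometry (488 nm excitation, 530/30 nm) within 1 h. n=3, mean ± SDM.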
(In general: Flow cytometry measures light scatter and fluorescence of single cells or particles in a stream.)

For data set [2], the system named is MDA-MB-231 cells. As to the kind of experiment: Cell cycle analysis. It is filed as cell-based. Conditions: MDA-MB-231, 10 μM, 12 h.
The test system of data set [3] is MEL cells. As to the kind of experiment: Spectrophotometric hemoglobin quantitation in induced MEL cells. It is filed as cell-based, murine.

Regarding `OO` [H2O2, Hydrogen peroxide], in data set [1] (MDA-MB-231, positive control in PBS, 10 min), the “DCF response compared to untreated control” value is given as “an order of magnitude higher than that of the untreated control”.

In the case of `O=C(N/N=C/c1ccccc1O)c1ccncc1` [SIH, salicyl isonicotinoyl hydrazone], the “ROS/RNS levels (DCF fluorescence) compared to untreated control” value in data set [1] (MDA-MB-231, 50 μM, 2 h) was “significant decrease of DCF fluorescence”. Besides, the “G0/1 accumulation (cell cycle arrest)” value in data set [2] is reported as “arrest at the G1/S interface”. The “effect on hemoglobin production” value in data set [3] (0.5 μM or 5 μM, 72 h, without SA) is “did not have major effects on hemoglobin production”. For the same compound, in data set [3] (72 h, without SA, statistically significant), the “decrease in intracellular hemoglobin concentrations” value was “less than 20%”. Moreover, in data set [3] (with succinylacetone (SA, 1 mM), normalized data), the “change in intracellular Hb concentrations” value was “did not result in statistically significant changes”.
